Results published in ChEMBL document CHEMBL3351261, “Induction of intrinsic apoptosis pathway in colon cancer HCT-116 cells by novel 2-substituted-5,6,7,8-tetrahydronaphthalene derivatives” (Eur J Med Chem, 2014).
Values after ≈ are worked out from the molar mass of the structure shown. Active and inactive are the calls of the source. No cut-off for these calls is given here.

Tests used:
HepG2 = test: Cytotoxicity against human HepG2 cells after 48 hrs by MTT method; type: functional, cell-based; details: HepG2, 48 h
HeLa = test: Cytotoxicity against human HeLa cells after 48 hrs by MTT method; type: functional, cell-based
[1] = Cytotoxicity against human HCT116 cells after 48 hrs by MTT method; type: functional, cell-based; details: HCT-116, 48 h
MCF7 = test: Cytotoxicity against human MCF7 cells after 48 hrs by MTT method; type: functional, cell-based; details: MCF7, 48 h
HCT-116 [2] = test: Induction of apoptosis in human HCT116 cells at IC50 by acridine orange/ethidium bromide staining-based fluorescence microscopy; type: functional
Method in brief: (§1)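 Treated and untreated HCT-116 cells were stained with acridine orange/ethidium bromide (each 100 µg/ml mix in PBS) and examined under fluorescence microscopy, blinded. Cells with yellow condensed or fragmented nuclei were counted as apoptotic; bright orange chromatin in round nuclei was counted as necrotic. Each is reported as % of the dead-cell population.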

HCT-116 [3] = test: Induction of necrosis in human HCT116 cells at IC50 by acridine orange/ethidium bromide staining-based fluorescence microscopy; type: functional; method in brief: as §1
HCT-116 [4] = test: Induction of DNA fragmentation in human HCT116 cells at IC50 after 30 mins relative to control; type: functional
Method in brief: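 HCT-116 cells, treated or untreated, were resuspended in TE buffer (10 mM Tris, 1 mM EDTA, pH 8.0) and lysed 30 min in 5 mM Tris, 20 mM EDTA, 0.5% Triton X-100, pH 8.0. Fragmented DNA (supernatant) was separated from intact chromatin (pellet) by centrifugation and quantified with diphenylamine reagent. % fragmentation = supernatant DNA / pellet DNA; three measurements, mean ± SD.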

HCT-116 [5] = test: Induction of apoptosis in human HCT116 cells assessed as reduction of mitochondrial membrane potential after 2 hrs by JC-1 staining-based fluorescence assay; type: functional, cell-based
Method in brief: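 HCT-116 cells in 96-well plates were preloaded with 10 µg/ml JC-1 in HBSS for 30 min at 37 °C, then incubated with or without compound for 2 h at 37 °C. The 590/527 nm emission ratio was read at zero time and at 2 h and expressed as % of the zero-time reading. CCCP served as positive control; mean of three readings ± SD.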

HCT-116 [6] = test: Induction of apoptosis in human HCT116 cells assessed as cytochrome C accumulation by immunoblotting analysis; type: functional, cell-based
Method in brief: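 HCT-116 cells were lysed in ice-cold buffer (pH 7.4) with NP40, Triton X-100 and protease/phosphatase inhibitors, then cleared at 14,000× g for 15 min at 4 °C; protein was measured by BCA. Soluble protein (20 µg) was dot-blotted on nitrocellulose and probed for cytochrome c, detected with HRP anti-goat antibody and OPD. Dot colour intensity is given as mean % of three replicates.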

HCT-116 [7] = test: Induction of apoptosis in human HCT116 cells assessed as increase in total caspase level relative to control; type: functional, cell-based
Method in brief: (§2)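 HCT-116 cells, treated or untreated, were lysed (pH 7.4) and cleared at 14,000× g, 15 min, 4 °C. Kit-based read-outs: total caspases via Red-VAD-FMK fluorescence (Ex 540/Em 570 nm); caspase-3 colorimetric at 405 nm; caspase-9 via LEHD-pNA cleavage, pNA at 405 nm. Results are fold over untreated cells.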

HCT-116 [8] = test: Induction of apoptosis in human HCT116 cells assessed as increase in caspase-3 level relative to control; type: functional, cell-based; method in brief: as §2
HCT-116 [9] = test: Induction of apoptosis in human HCT116 cells assessed as increase in caspase-9 level relative to control; type: functional, cell-based; method in brief: as §2

Structure (SMILES)	IC50 (HepG2) [µg/mL]	IC50 (HeLa) [µg/mL]	IC50 [1] [µg/mL]	IC50 (MCF7) [µg/mL]	Activity (HCT-116 [2]) [%]	Activity (HCT-116 [3]) [%]	Activity (HCT-116 [4])	Activity (HCT-116 [5])	Activity (HCT-116 [6])	Activity (HCT-116 [7])	Activity (HCT-116 [8])	Activity (HCT-116 [9])
COc1ccc(N/C=C\C(=O)c2ccc3c(c2)CCCC3)cc1	31.8 (≈ 103 µM)	46.1 (≈ 150 µM)	31.8 (≈ 103 µM)	43.1 (≈ 140 µM)	–	–	–	–	–	–	–	–
O=C(/C=C/N1CCCCC1)c1ccc2c(c1)CCCC2	39.1 (≈ 145 µM)	35.6 (≈ 132 µM)	35.4 (≈ 131 µM)	41.1 (≈ 153 µM)	–	–	–	–	–	–	–	–
O=c1[nH]c(=O)c2c(-c3ccc4c(c3)CCCC4)ccnc2[nH]1	39.9 (≈ 136 µM)	29.1 (≈ 99.2 µM)	18.6 (≈ 63.4 µM)	24.4 (≈ 83.2 µM)	–	–	–	–	–	–	–	–
c1ccc(-c2cc3nccc(-c4ccc5c(c4)CCCC5)n3n2)cc1	37.6 (≈ 116 µM)	36.2 (≈ 111 µM)	26.7 (≈ 82 µM)	19.9 (≈ 61.2 µM)	–	–	–	–	–	–	–	–
c1cc(-c2ccc3c(c2)CCCC3)n2ncnc2n1	15.9 (≈ 63.5 µM)	21.8 (≈ 87.1 µM)	2.1 (≈ 8.39 µM)	48.2 (≈ 193 µM)	77	0	Active	Active	Active	Active	Active	inactive
CC(=O)O[C@H]1C(=O)[C@@]2(C)[C@H]([C@H](OC(=O)c3ccccc3)[C@]3(O)C[C@H](OC(=O)[C@H](O)[C@@H](NC(=O)c4ccccc4)c4ccccc4)C(C)=C1C3(C)C)[C@]1(OC(C)=O)CO[C@@H]1C[C@@H]2O [PACLITAXEL]	0.59 (≈ 0.691 µM)	0.47 (≈ 0.55 µM)	0.38 (≈ 0.445 µM)	0.61 (≈ 0.714 µM)	–	–	44%	–	–	–	–	–
CN(C)/C=C/C(=O)c1ccc2c(c1)CCCC2	22.3 (≈ 97.2 µM)	33.4 (≈ 146 µM)	18.9 (≈ 82.4 µM)	29.3 (≈ 128 µM)	–	–	–	–	–	–	–	–
O=c1[nH]c(=S)[nH]c2nccc(-c3ccc4c(c3)CCCC4)c12	27 (≈ 87.3 µM)	25.3 (≈ 81.8 µM)	0.49 (≈ 1.58 µM)	18.2 (≈ 58.8 µM)	77	0	Active	Active	Active	Active	Active	Active
O=C(Nc1ccc(-c2ccc3c(c2)CCCC3)oc1=O)c1ccccc1	29.3 (≈ 84.8 µM)	38.3 (≈ 111 µM)	47.7 (≈ 138 µM)	27.5 (≈ 79.6 µM)	–	–	–	–	Active	Active	–	–
O=C(/C=C\Nc1ccccc1)c1ccc2c(c1)CCCC2	19.9 (≈ 71.7 µM)	30.6 (≈ 110 µM)	41.6 (≈ 150 µM)	32.2 (≈ 116 µM)	–	–	–	–	–	–	–	–
O=C(/C=C\Nc1ccc(Cl)cc1)c1ccc2c(c1)CCCC2	30.3 (≈ 97.2 µM)	19.9 (≈ 63.8 µM)	7.9 (≈ 25.3 µM)	28.7 (≈ 92 µM)	77	0	Active	inactive	–	–	–	–
O=C(c1ccc2c(c1)CCCC2)c1coc2ccc(O)cc12	39.2 (≈ 134 µM)	41.6 (≈ 142 µM)	9.5 (≈ 32.5 µM)	40.3 (≈ 138 µM)	77	0	Active	inactive	–	–	–	–
CC(=O)Nc1ccc(-c2ccc3c(c2)CCCC3)oc1=O	45.3 (≈ 160 µM)	30.4 (≈ 107 µM)	8.4 (≈ 29.6 µM)	20.9 (≈ 73.8 µM)	77	0	Active	–	–	–	inactive	Active
Cc1ccc(N/C=C\C(=O)c2ccc3c(c2)CCCC3)cc1	42.7 (≈ 147 µM)	28.7 (≈ 98.5 µM)	42.1 (≈ 144 µM)	43.6 (≈ 150 µM)	–	–	–	–	–	–	–	–
O=C(/C=C/N1CCOCC1)c1ccc2c(c1)CCCC2	18.2 (≈ 67.1 µM)	41.2 (≈ 152 µM)	7.2 (≈ 26.5 µM)	38.6 (≈ 142 µM)	77	0	Active	inactive	–	–	–	–
O=C(c1ccc2c(c1)CCCC2)c1coc2c1cc(O)c1ccccc12	31.7 (≈ 92.6 µM)	40.5 (≈ 118 µM)	36.2 (≈ 106 µM)	48.7 (≈ 142 µM)	–	–	–	–	–	–	–	–
O=C(/C=C\Nc1ccc([N+](=O)[O-])cc1)c1ccc2c(c1)CCCC2	27.4 (≈ 85 µM)	48.4 (≈ 150 µM)	6.8 (≈ 21.1 µM)	28.5 (≈ 88.4 µM)	77	0	Active	–	Active	Active	–	–
